Measured values published in ChEMBL document CHEMBL3865847, “The synthesis and biological evaluation of alkyl and benzyl naphthyridinium analogs of eupolauridine as potential antimicrobial and cytotoxic agents” (Bioorg Med Chem, 2016).

How the values were obtained:
DNA topoisomerase 1 = molecular target: T1, DNA topoisomerase 1 (Homo sapiens, UniProt P11387); assay: Inhibition of human DNA topoisomerase 1 using pHOT1 as substrate after 30 mins by agarose gel electrophoresis
T1 sequence (P11387 whole entry): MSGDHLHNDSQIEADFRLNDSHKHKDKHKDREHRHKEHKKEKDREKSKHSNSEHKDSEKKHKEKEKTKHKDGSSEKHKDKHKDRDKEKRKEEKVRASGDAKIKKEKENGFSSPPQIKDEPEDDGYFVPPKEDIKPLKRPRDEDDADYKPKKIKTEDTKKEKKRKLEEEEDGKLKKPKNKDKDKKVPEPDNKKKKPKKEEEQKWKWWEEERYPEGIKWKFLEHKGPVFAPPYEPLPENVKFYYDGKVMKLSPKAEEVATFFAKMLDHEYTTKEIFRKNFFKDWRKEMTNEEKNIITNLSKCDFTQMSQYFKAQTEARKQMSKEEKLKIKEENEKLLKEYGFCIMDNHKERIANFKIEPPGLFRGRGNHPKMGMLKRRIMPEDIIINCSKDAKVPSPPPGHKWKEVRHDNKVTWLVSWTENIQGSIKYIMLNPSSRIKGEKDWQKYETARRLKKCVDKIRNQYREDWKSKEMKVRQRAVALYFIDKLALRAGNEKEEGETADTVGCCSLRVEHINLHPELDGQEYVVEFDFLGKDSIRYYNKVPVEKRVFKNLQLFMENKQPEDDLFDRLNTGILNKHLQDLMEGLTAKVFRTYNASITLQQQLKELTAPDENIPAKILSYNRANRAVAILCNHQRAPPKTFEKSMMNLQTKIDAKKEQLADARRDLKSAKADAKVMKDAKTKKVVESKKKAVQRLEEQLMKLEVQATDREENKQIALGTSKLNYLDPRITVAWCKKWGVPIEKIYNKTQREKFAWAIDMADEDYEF
Method in brief: (§1)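 Relaxation of supercoiled to relaxed DNA by TopoI measured with a commercial TopoI drug kit following kit protocol. IC50 calculated from dose-response curves of % inhibition versus concentration.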

[1] = Cytotoxicity against human SKOV3 cells assessed as cell growth inhibition after 48 hrs by neutral red dye based assay; format: functional; conditions: SK-OV-3, 48 h
Method in brief: (§2)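 Cells kept in RPMI-1640 with 10% bovine serum and 60 µg/mL amikacin, 37 °C, 5% CO2. Seeded at 25,000 cells/well, left 24 h to adhere. Samples diluted in RPMI added, highest final concentration 10 µg/mL. Growth measured by neutral red uptake after 48 h exposure.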

Cryptococcus neoformans = assay: Antimicrobial activity against Cryptococcus neoformans ATCC 52657; format: functional
Method in brief: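 Grown in mycophil broth 72 h, hemocytometer-counted, diluted to 200,000 CFU/mL. Exposed to diluted samples in 96-well plates, maximum final 50 µg/mL (DMSO up to 2.5%), incubated 30 °C. A630 readout. MIC is the lowest concentration inhibiting 80% of growth versus controls; IC50 read from concentration versus % growth graphs.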

[2] = Cytotoxicity against human BT549 cells assessed as cell growth inhibition after 48 hrs by neutral red dye based assay; format: functional; conditions: BT-549, 48 h; method in brief: as §2
[3] = Inhibition of Candida albicans DNA topoisomerase 1 using pHOT1 as substrate after 30 mins by agarose gel electrophoresis; method in brief: as §1
Plasmodium falciparum = assay: Antimalarial activity against Plasmodium falciparum D6 infected in RBC after 48 hrs by lactate dehydrogenase assay; format: functional; conditions: D6, 48 h
Method in brief: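 Parasites grown in A+ human erythrocytes in RPMI 1640 with 10% A+ human serum, 25 mM HEPES, 27 mM bicarbonate, 60 µg/mL amikacin, 37 °C under 90% N2/5% O2/5% CO2. Infected cells exposed 48 h in microtiter wells, highest concentration 4.8 µg/mL. Growth read by Malstat reagent (parasite LDH) with nitro blue tetrazolium reduction, absorbance 630 nm.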

Pseudomonas aeruginosa = assay: Antimicrobial activity against Pseudomonas aeruginosa ATCC 15442; format: functional
Method in brief: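 Pseudomonas grown 24 h in trypticase soy broth, diluted 1:50. Combined with diluted samples in 96-well plates, top final concentration 50 µg/mL (≤2.5% DMSO), 37 °C incubation. Growth read at 630 nm. MIC is the lowest tested concentration inhibiting 80% of growth versus controls; IC50 from concentration versus % growth graphs.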

[4] = Cytotoxicity against African green monkey Vero cells assessed as cell growth inhibition at 10 ug/ml after 48 hrs by neutral red dye based assay; format: toxicity; conditions: chlorocebus sabaeus; method in brief: as §2
[5] = Selectivity index, ratio of IC50 for human DNA topoisomerase 1 to IC50 for Candida albicans DNA topoisomerase 1
[6] = tested on: Mycobacterium intracellulare; assay: Antimicrobial activity against Mycobacterium intracellulare ATCC 23068; format: functional
Method in brief: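 Mycobacterium grown 72 h in Middlebrook medium with OADC supplement, diluted 1:30 in broth. Incubated at 37 °C with diluted samples in 96-well plates, highest final 50 µg/mL, DMSO at most 2.5%. Absorbance at 630 nm. MIC = lowest concentration with 80% growth inhibition relative to controls; IC50 from concentration versus % growth plots.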

[7] = Cytotoxicity against human KB cells assessed as cell growth inhibition after 48 hrs by neutral red dye based assay; format: functional; method in brief: as §2
Staphylococcus aureus [8] = assay: Antimicrobial activity against Staphylococcus aureus ATCC 6538; format: functional
Method in brief: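 Staphylococcus aureus grown 24 h in Eugon broth, diluted 1:50 in broth, added to serially diluted samples in 96-well plates (highest final DMSO 2.5%), incubated at 37 °C. Growth measured at 630 nm versus controls. MIC is the lowest concentration inhibiting 80% of growth; IC50 (50% inhibition) comes from concentration versus % growth plots.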

Staphylococcus aureus [9] = assay: Antimicrobial activity against methicillin-resistant Staphylococcus aureus; format: functional
Method in brief: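 MRSA precultured 24 h, diluted 1:50 in broth, added to serially diluted samples in 96-well plates (highest final DMSO 2.5%), incubated at 37 °C. Growth measured as absorbance at 630 nm versus controls. MIC is the lowest concentration giving 80% inhibition; IC50 (50% inhibition) is read from concentration versus % growth plots.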

[10] = Cytotoxicity against human SK-MEL cells assessed as cell growth inhibition after 48 hrs by neutral red dye based assay; format: functional; method in brief: as §2
Candida albicans = assay: Antimicrobial activity against Candida albicans B311; format: functional
Method in brief: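 Cultured in Sabouraud dextrose broth 24 h, counted by hemocytometer, diluted to 10,000 CFU/mL. Added to serially diluted samples in 96-well plates, top final concentration 50 µg/mL (≤2.5% DMSO), incubated 37 °C. Growth by A630. MIC is the lowest concentration giving 80% inhibition against controls; IC50 from concentration versus % growth plots.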

Row | Compound | IC50 (DNA topoisomerase 1) [µM] | IC50 [1] [mg/L] | IC50 (Cryptococcus neoformans) [mg/L] | MIC80 (Cryptococcus neoformans) [mg/L] | IC50 [2] [mg/L] | IC50 [3] [mg/L] | IC50 (Plasmodium falciparum) [mg/L] | IC50 (Pseudomonas aeruginosa) [mg/L] | Activity [4] | Ratio IC50 [5] | MIC80 [6] [mg/L] | IC50 [7] [mg/L] | IC50 (Staphylococcus aureus [8]) [mg/L] | IC50 (Staphylococcus aureus [9]) [mg/L] | IC50 [10] [mg/L] | IC50 (Candida albicans) [mg/L] | MIC80 (Candida albicans) [mg/L]
1 | [Br-].c1ccc(C[n+]2ccc3c4c(nc5ccccc53)-c3ccccc3-c42)cc1 | 1.34 | 1.2 | 2.13 | 12.5 | 6 | 0.55 | 0.0415 | 4 | Non-Toxic | 0.96 | 10 | 2.9 | 5 | 35 | 1.8 | – | –
2 | C[n+]1ccc2cc(-c3ccccc3)nc3c2c1-c1ccccc1-3.[I-] | 28.4 | < 1.1 | 0.4 | 0.78 | 6.2 | 35 | 0.46 | 25 | Non-Toxic | 2.92 | – | 7 | 20 | 20 | 9 | 0.32 | 0.39
3 | CC[n+]1ccc2ccnc3c2c1-c1ccccc1-3.[I-] | 41.6 | – | 13.3 | 25 | – | 10 | 0.0475 | – | Non-Toxic | 0.67 | – | – | 40 | – | – | 35 | 50
4 | COc1cc(C[n+]2ccc3ccnc4c3c2-c2ccccc2-4)cc(OC)c1.[Br-] | 34.5 | < 1.1 | 0.92 | 3.12 | > 10 | 12.5 | 0.011 | – | Non-Toxic | 0.83 | 50 | 7 | – | 9 | 2 | 20 | 25
5 | C[n+]1ccc2c3c(nc4ccccc42)-c2ccccc2-c31.[I-] | 4.54 | 1.3 | 2 | 6.25 | 7 | 1.5 | 0.033 | – | Non-Toxic | – | – | 6.5 | – | 20 | – | 23.3 | 25
6 | C[n+]1c2c3c(nc(-c4ccccc4)cc3c3ccccc31)-c1ccccc1-2.[I-] | 1.01 | 4.5 | 0.23 | 0.78 | 7.5 | 0.375 | – | 4 | Non-Toxic | 0.79 | 50 | > 10 | 4.5 | 5 | 3.5 | 0.2 | 0.39
7 | Cc1cc2c3c(nc4ccccc42)-c2ccccc2-c3[n+]1C.[I-] | 1.71 | 4.5 | 1.83 | 3.12 | 5.4 | 0.5 | 0.02 | – | Non-Toxic | 0.71 | – | 3.5 | – | 25 | > 10 | 25 | 50
8 | Cc1ccc(C[n+]2ccc3ccnc4c3c2-c2ccccc2-4)cc1.[Br-] | 28.3 | < 1.1 | 0.33 | 0.78 | – | 11 | 0.0095 | – | Non-Toxic | 1 | 50 | 6.8 | – | 35 | 1.9 | 3.17 | 6.25
9 | Brc1cccc(C[n+]2ccc3ccnc4c3c2-c2ccccc2-4)c1.[Br-] | 48.4 | 0.095 | 0.3 | 0.78 | 1.15 | 21 | 0.013 | 40 | Non-Toxic | 0.95 | 50 | 0.18 | – | – | 0.65 | 2.5 | 6.25
